ChEMBL document CHEMBL1159062, “Towards the synthesis of bisubstrate inhibitors of protein farnesyltransferase: Synthesis and biological evaluation of new farnesylpyrophosphate analogues” (Bioorg Med Chem, 2010)
One block for each compound: values may come before it. Calls of active or inactive are those of the source. The rule behind the calls is not given here.

Columns and labels:
[1] = Inhibition of yeast recombinant FTase by fluorescent-based assay; design: species or system Saccharomyces cerevisiae
[2] = target: T1, Protein farnesyltransferase (Homo sapiens, UniProt P49354+P49356); assay: Inhibition of human recombinant FTase by fluorescent-based assay; type: protein-complex assay
[3] = system: Trypanosoma brucei brucei; assay: Antitrypanosomal activity against Trypanosoma brucei brucei 93 blood stream form at 10 uM after 72 hrs by alamar blue assay; type: functional; settings: for inhibition at 10 µM: Trypanosoma brucei, 93, 72 h
In short: (§1)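 Strain 93 bloodstream forms cultured in HMI9 + 10% FCS, 37 °C, 5% CO2. Log-phase cells harvested at 3000g and seeded at 3 × 10^4 cells/mL. Inhibitors 0–100 µM, final DMSO 1%, 72 h. AlamarBlue (resazurin) added, read 4 h later at ex 530/em 590 nm. Inhibition relative to drug-free cells; triplicates, experiment repeated twice.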

[4] = system: Trypanosoma brucei brucei; assay: Antitrypanosomal activity against Trypanosoma brucei brucei 93 blood stream form at 1 uM after 72 hrs by alamar blue assay; type: functional; in short: as §1
[5] = system: Plasmodium falciparum; assay: Antiplasmodial activity against Plasmodium falciparum FcB1/Columbia assessed as [3H]hypoxanthine incorporation after 24 hrs by liquid scintillation spectrophotometer; type: functional, organism-based
In short: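 FcB1/Colombia (chloroquine-resistant) grown on human erythrocytes in RPMI 1640 + 8% heat-inactivated human serum, 37 °C, 3% CO2/6% O2/91% N2. Twofold serial dilutions from 10 mM DMSO stocks; asynchronous cultures at 1% parasitemia, 1% final hematocrit, 24 h, then 0.5 µCi [3H]-hypoxanthine for 24 h more. Freeze-thaw, filter harvest, scintillation counting versus same-plate control. IC50 from concentration–response curve; mean ± SD of several independent experiments.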

[6] = target: T1, Protein farnesyltransferase; assay: Binding affinity to CaaX site of human recombinant FTase by non-competitive Michaelis-Menten analysis for enzyme-inhibitor complex; type: protein-complex assay
In short: (§2)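 Partially purified recombinant human FTase, fluorescent farnesylation of dansyl-GCVLS. Buffer: 5.8 mM DTT, 6 mM MgCl2, 12 µM ZnCl2, 0.18% octyl-glucopyranoside, 53 mM Tris/HCl pH 7.5. Kinetics: FPP varied with Dns-GCVLS fixed at 2.5 µM, or peptide varied with FPP fixed at 10 µM.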

[7] = target: T1, Protein farnesyltransferase; assay: Binding affinity to FPP site of human recombinant FTase by competitive Michaelis-Menten analysis; type: protein-complex assay; in short: as §2
[8] = system: KB; assay: Cytotoxicity against human KB cells at 10 uM after 72 hrs by MTS assay; type: functional
In short: (§3)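 KB cells seeded at 2000/well and exposed 72 h to compound in medium with 1% final DMSO; docetaxel as positive control. Viability by MTS, OD 490 nm. Cytotoxicity index = OD treated/OD control × 100, from triplicates across three experiments.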

[9] = target: T1, Protein farnesyltransferase; assay: Binding affinity to CaaX site of human recombinant FTase by non-competitive Michaelis-Menten analysis for enzyme-substrate-inhibitor complex; type: protein-complex assay; in short: as §2
[10] = system: Trypanosoma brucei brucei; assay: Antitrypanosomal activity against Trypanosoma brucei brucei WT2913 procyclic form at 10 uM after 72 hrs by alamar blue assay; type: functional; settings: for inhibition at 10 µM: WT2913, 72 h
In short: (§4)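 Strain WT 2913 procyclic forms kept in semi-defined medium 79 + 10% heat-inactivated FCS at 27 °C. Log-phase cells spun at 3000g and seeded at 1 × 10^6 cells/mL. Exposed 72 h to 0–100 µM inhibitor in 1% final DMSO. Resazurin (AlamarBlue) fluorescence read after a further 4 h, ex 530/em 590 nm. Growth inhibition versus untreated; triplicates, done twice.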

[11] = target: T1, Protein farnesyltransferase; assay: Binding affinity to Dns-GCVLS peptide site of human recombinant FTase by competitive Michaelis-Menten analysis; type: protein-complex assay; in short: as §2
[12] = system: KB; assay: Cytotoxicity against human KB cells at 1 uM after 72 hrs by MTS assay; type: functional, cell-based; in short: as §3
[13] = system: Trypanosoma brucei brucei; assay: Antitrypanosomal activity against Trypanosoma brucei brucei WT2913 procyclic form at 1 uM after 72 hrs by alamar blue assay; type: functional, organism-based; in short: as §4

IC50 ([1]; read-out: IC50): 5 µM
IC50 ([2]; read-out: IC50): 0.88 µM
Compound: CC(C)=CCC/C(C)=C/CC/C(C)=C/COC(C(=O)O)C(=O)O

IC50 ([1]; read-out: IC50): 100 µM
IC50 ([2]; read-out: IC50): 130 µM
Compound: CC(C)=CCC/C(C)=C/CC/C(C)=C/COC(=O)CCC(=O)O

IC50 ([1]; read-out: IC50): 80 µM
IC50 ([2]; read-out: IC50): 160 µM
Compound: CC(C)=CCC/C(C)=C/CC/C(C)=C/COC(=O)CC(=O)O

IC50 ([1]; read-out: IC50): > 200 µM
IC50 ([2]; read-out: IC50): > 200 µM
Compound: CC(C)=CCC/C(C)=C/CC/C(C)=C/CCC(=O)NS(=O)(=O)c1ccccc1

IC50 ([1]; read-out: IC50): > 200 µM
IC50 ([2]; read-out: IC50): 85 µM
Compound: CC(C)=CCC/C(C)=C/CC/C(C)=C/CCC(=O)NS(=O)(=O)O

IC50 ([1]; read-out: IC50): 200 µM
IC50 ([2]; read-out: IC50): 60 µM
Compound: CC(C)=CCC/C(C)=C/CC/C(C)=C/CCC(=O)NC(C(=O)O)C(=O)O

IC50 [1]: Not Active
IC50 ([2]; read-out: IC50): > 200 µM
Compound: CC(C)=CCC/C(C)=C/CC/C(C)=C/CCC(N)=O

Activity [11]: inactive
Ki [7]: 0.26 µM
IC50 ([1]; read-out: IC50): 4 µM
IC50 ([2]; read-out: IC50): 0.9 µM
Compound: CC(C)=CCC/C(C)=C/CC/C(C)=C/CC(C(=O)O)C(=O)O

IC50 ([1]; read-out: IC50): 42 µM
IC50 ([2]; read-out: IC50): 170 µM
Compound: CC(C)=CCC/C(C)=C/CC/C(C)=C/CCCC(=O)O

IC50 ([1]; read-out: IC50): 35 µM
IC50 ([2]; read-out: IC50): 60 µM
Compound: CC(C)=CCC/C(C)=C/CC/C(C)=C/CC(=O)CCCC(=O)O

IC50 ([1]; read-out: IC50): 80 µM
IC50 ([2]; read-out: IC50): > 200 µM
Compound: CC(C)=CCC/C(C)=C/CC/C(C)=C/CCC(=O)CCC(=O)O

IC50 ([1]; read-out: IC50): 15 µM
IC50 ([2]; read-out: IC50): 60 µM
Compound: CC(C)=CCC/C(C)=C/CC/C(C)=C/CCC(=O)CCCC(=O)O

IC50 ([1]; read-out: IC50): 40 µM
IC50 ([2]; read-out: IC50): 130 µM
Compound: CC(C)=CCC/C(C)=C/CC/C(C)=C/C/C=C/C(=O)O

IC50 [1]: Not Active
Compound: CC(C)=CCC/C(C)=C/CC/C(C)=C/CCC(=O)NO

Continued, compound first:

Compound: CCCCCCCCCCCCCC/C(C(=O)O)=C(\C)C(=O)O [CHAETOMELLIC ACID A]
IC50 ([1]; read-out: IC50): 0.34 µM
IC50 ([2]; read-out: IC50): 0.175 µM

Compound: CCOC(=O)C(C/C=C(\C)CC/C=C(\C)CCC=C(C)C)(CCCc1nccn1C)C(=O)OCC
inhibition at 10 µM [3]: 89%
Activity [4]: 24%
IC50 [5]: 4 µM

Compound: CC(C)=CCC/C(C)=C/CC/C(C)=C/CC(CCCc1nccn1C)(C(=O)O)C(=O)O
IC50 ([2]; read-out: IC50): 21 µM

Compound: CCOC(=O)C(C/C=C(\C)CC/C=C(\C)CCC=C(C)C)(CCCc1ncc(CN[C@H](C(=O)N[C@@H](Cc2ccccc2)C(=O)N[C@@H](CCSC)C(=O)O)C(C)C)n1C)C(=O)O (stereo partly specified)
Ki [6]: 7.7 µM
inhibition [3]: inactive
Ki [7]: 0.23 µM
inhibition [8]: inactive
Ki [9]: 5.6 µM
IC50 ([2]; read-out: IC50): 0.24 µM
IC50 [5]: 31.4 µM
inhibition [10]: inactive

Compound: CC(C)=CCC/C(C)=C/CC/C(C)=C/C(c1nccn1C)C(CC(=O)O)C(=O)O (stereo unspecified)
IC50 ([2]; read-out: IC50): 12 µM

Compound: CC(C)=CCC/C(C)=C/CC/C(C)=C/C=C(C(=O)O)C(=O)O
IC50 [2]: Not Active

Compound: CCOC(=O)C(C/C=C/c1ncc(CN[C@H](C(=O)N[C@@H](Cc2ccccc2)C(=O)N[C@@H](CCSC)C(=O)O)C(C)C)n1C)(C/C=C(\C)CC/C=C(\C)CCC=C(C)C)C(=O)O (stereo partly specified)
Ki [6]: 17 µM
inhibition [3]: inactive
Ki [7]: 0.5 µM
inhibition [8]: inactive
Ki [9]: 15 µM
IC50 ([2]; read-out: IC50): 0.64 µM
IC50 [5]: 17.2 µM
inhibition [10]: inactive

Compound: CC(C)=CCC/C(C)=C/CC/C(C)=C/C=C/C(=O)NC(C(=O)O)C(=O)O
IC50 ([2]; read-out: IC50): 10 µM

Compound: CCOC(=O)C(C/C=C(\C)CC/C=C(\C)CCC=C(C)C)(CCCc1ncc(CN[C@H](C(=O)N[C@@H](Cc2ccccc2)C(=O)N[C@@H](CCSC)C(=O)OC)C(C)C)n1C)C(=O)OCC
inhibition at 10 µM [8]: 44%
Activity [12]: inactive
IC50 [2]: Not Active
Activity [13]: inactive
IC50 [5]: 1 µM
inhibition at 10 µM [10]: 54%

Compound: CSCC[C@H](NC(=O)[C@H](Cc1ccccc1)NC(=O)[C@@H](NCc1cnc(CCCC(CC(=O)O)C(=O)O)n1C)C(C)C)C(=O)O (stereo partly specified)
IC50 ([2]; read-out: IC50): 60 µM

Compound: CCOC(=O)C(C/C=C/c1ncc(CN[C@H](C(=O)N[C@@H](Cc2ccccc2)C(=O)N[C@@H](CCSC)C(=O)OC)C(C)C)n1C)(C/C=C(\C)CC/C=C(\C)CCC=C(C)C)C(=O)OCC
inhibition at 10 µM [3]: 92%
inhibition at 10 µM [8]: 60%
Activity [12]: inactive
IC50 [2]: Not Active
Activity [4]: 64%
Activity [13]: inactive
IC50 [5]: 1.1 µM
inhibition at 10 µM [10]: 28%

Compound: CC(C)=CCC/C(C)=C/CC/C(C)=C/C=C/C(N)=O
IC50 [1]: Not Active
IC50 [2]: Not Active
